From ChEMBL document CHEMBL1123481, “Structure-activity relationships of (arylalkyl)imidazole anticonvulsants: comparison of the (fluorenylalkyl)imidazoles with nafimidone and denzimol” (J Med Chem, 1986) come the findings set out here.

Activity calls are given as the source filed them. No cut-off for these calls is given here.

Data set [1] deals with Mus musculus. The data set can be described thus: Effective dose in mice by horizontal screen assay (administered orally); No effect at highest dose of 400 mg/kg. Set-up: dose 400 mg/kg. Format: functional, organism-based. The method, boiled down:
(§1)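 Fasted, pre-trained male CF1 mice (20–25 g) were dosed orally across a range of doses, given as a suspension in 5% acacia/water. Each mouse was placed on a 13 cm square wire screen, and the screen was rotated 180°. The score was return to the top within 1 min. Time of peak effect was scanned at 0.5–4 h. Each compound was then retested at that time with at least 4 doses and 12 mice per dose.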

The species entered for data set [2] is Mus musculus. The experiment in a line: Potentiation of hexobarbital-induced sleeping time in mice. Format: functional. The method, boiled down:
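Groups of 10 fasted mice received compound orally at 10 mg/kg in 5% acacia/water (10 mL/kg). At the compound's time of peak effect they were given hexobarbital 100 mg/kg ip, solubilized with stoichiometric NaOH. Sleeping time, measured as loss of righting reflex, was recorded to the nearest minute. Values are mean ± SEM.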

Data set [3] deals with Mus musculus. The data set can be described thus: Compound was tested for effective dose in mice by maximal electroshock assay (administered per orally). Format: functional. The note with it: po. The procedure, abridged: (§2)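 Mice were dosed orally across a range of doses, given in 5% acacia/water. Time of peak effect was found by shocking at 0.5, 1, 2, 3 and 4 h. Corneal electroshock was 40 mA, 0.1 s, ac. Each compound was retested at peak time with at least four doses and 12 mice per dose. The ED50 for prevention of tonic-extensor convulsion was calculated by Litchfield–Wilcoxon; 95% confidence limits are given.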
In general terms: Protection in the maximal electroshock model is a classic sign of anticonvulsant action.

The test system of data set [4] is Mus musculus. The experiment in a line: Effective dose in mice by pentylenetetrazole assay (administered subcutaneously); No effect at highest dose of 400 mg/kg. Format: functional, organism-based. The arrangement: dose 400 mg/kg. The method, boiled down: (§3)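 Test compound was given orally to mice. At its previously determined time of peak effect, pentylenetetrazole (110 mg/kg in water, 10 mL/kg) was injected sc into the neck skin fold. Mice were watched for 15 min for presence or absence of a clonic seizure. Where protection was bell-shaped, the value is the dose giving maximum protection.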

The subject of data set [5] is Mus musculus. The data set can be described thus: Effective dose in mice by maximal electroshock assay, administered orally. Format: functional. The note with it: po. The method, boiled down:
as §2

The species named for data set [6] is Mus musculus. The data set can be described thus: Compound was tested for time to peak anticonvulsant effect (TPE). Format: functional. The method, boiled down: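 Time to peak effect after oral dosing in 5% acacia/water was estimated by testing mice at 0.5, 1, 2, 3 and 4 h posttreatment in the MES and horizontal screen tests.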
In data set [7] the test system is Mus musculus. The data set can be described thus: Compound was tested for effective dose in mice by maximal electroshock assay (administered orally); No effect at highest dose of 300 mg/kg. Format: functional, organism-based. Set-up: dose 300 mg/kg. The procedure, abridged:
as §2

Data set [8] has as its system Mus musculus. The data set can be described thus: Compound was tested for effective dose in mice by horizontal screen assay (administered orally); Ca 550. Format: functional. The note with it: po. The procedure, abridged: as §1
Data set [9] deals with Mus musculus. The experiment in a line: Compound was tested for effective dose in mice by horizontal screen assay (administered orally); No effect at highest dose of 200 mg/kg. Format: functional, organism-based. Set-up: dose 200 mg/kg. The method, boiled down: as §1
For data set [10], the system named is Mus musculus. The experiment in a line: Compound was tested for effective dose in mice by pentylenetetrazole assay (administered subcutaneously); Ca 400. Format: functional. The note with it: sc. The procedure, abridged:
as §3

The nature of data set [11]: Compound was tested for its toxicity in rat; Ca 4550. The note with it: in vivo. Format: organism-based.
For data set [12], the system named is Mus musculus. The data set can be described thus: Effective dose in mice by pentylenetetrazole assay (administered subcutaneously). The note with it: sc. Format: functional. The method, boiled down: as §3
The test system of data set [13] is Mus musculus. The experiment in a line: Effective dose in mice by horizontal screen assay (administered orally). Format: functional. The note with it: po. The procedure, abridged:
as §1

Data set [14] in a line: Compound was tested for its toxicity in rat. Format: organism-based. The note with it: in vivo. The procedure, abridged:
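Female Fischer 344 rats were fasted and given a single oral gavage dose, four dose levels per compound, as a suspension in 10% aqueous acacia. Mortality was scored and the median lethal dose (LD50) was derived.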

Data set [15] has as its target T1, GABA-A receptor; anion channel (Rattus norvegicus) (UniProt O09028+P15431+P18506+P18508+P19969+P20236+P23574+P23576+P28471+P28473+P30191+P62813+P63079+P63138+Q91ZM7+Q9ES14). The data set can be described thus: In vivo displacement of [3H]flunitrazepam binding to rat cortical membranes after 20 mg/kg ip dose. Format: organism-based. Set-up: dose 20 mg/kg. The note with it: Membrane, at 20 mg/kg. The method, boiled down: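 Male Sprague-Dawley rats (100 g; five per group) received saline or compound at 20 mg/kg ip. After 30 min, [3H]flunitrazepam (100 μCi/kg) was given iv via the tail vein. Rats were killed 20 min later. Cortex was homogenized in 50 mM Tris-HCl pH 7.4, and the particulate fraction was filtered and rinsed. Results are given as % of saline control, mean ± SEM.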

Data set [16] addresses T1, GABA-A receptor; anion channel (Rattus norvegicus). The data set can be described thus: In vitro displacement of [3H]flunitrazepam binding to cortical membranes at 5e-5M concentration. The procedure, abridged:
(§4)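 Rat cortical membranes (180 μg protein) were incubated with 2 nM [3H]flunitrazepam in 50 mM Tris-HCl pH 7.4 for 40 min at 4 °C, with test compound at 5×10^-5 M, in triplicate. Samples were filtered and washed three times with ice-cold buffer. Nonspecific binding was defined with 3 μM diazepam. Results are given as % of control, mean ± SEM.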
For orientation: Loss of bound radioactivity is the signal in a displacement assay; it reports binding, not function.

Data set [17] concerns Mus musculus. The experiment in a line: Compound was tested for effective dose in mice by horizontal screen assay (administered orally); No effect at highest dose of 300 mg/kg. Format: functional, organism-based. The arrangement: dose 300 mg/kg. The method, boiled down: as §1
The target of data set [18] is Gamma-aminobutyric acid receptor subunit gamma-1 (Rattus norvegicus) (UniProt P23574). The data set can be described thus: In vitro displacement of [3H]flunitrazepam binding to rat cortical membranes at 50 uM (No effect). Format: cell membranes. The note with it: Membrane. The procedure, abridged: as §4
Data set [19] has as its system Mus musculus. The experiment in a line: Compound was tested for effective dose in mice by pentylenetetrazole assay (administered subcutaneously); No effect at highest dose of 200 mg/kg. Format: functional, organism-based. Set-up: dose 200 mg/kg. The method, boiled down:
as §3

Gamma-aminobutyric acid receptor subunit gamma-1 (Rattus norvegicus), sequence (P23574 whole entry): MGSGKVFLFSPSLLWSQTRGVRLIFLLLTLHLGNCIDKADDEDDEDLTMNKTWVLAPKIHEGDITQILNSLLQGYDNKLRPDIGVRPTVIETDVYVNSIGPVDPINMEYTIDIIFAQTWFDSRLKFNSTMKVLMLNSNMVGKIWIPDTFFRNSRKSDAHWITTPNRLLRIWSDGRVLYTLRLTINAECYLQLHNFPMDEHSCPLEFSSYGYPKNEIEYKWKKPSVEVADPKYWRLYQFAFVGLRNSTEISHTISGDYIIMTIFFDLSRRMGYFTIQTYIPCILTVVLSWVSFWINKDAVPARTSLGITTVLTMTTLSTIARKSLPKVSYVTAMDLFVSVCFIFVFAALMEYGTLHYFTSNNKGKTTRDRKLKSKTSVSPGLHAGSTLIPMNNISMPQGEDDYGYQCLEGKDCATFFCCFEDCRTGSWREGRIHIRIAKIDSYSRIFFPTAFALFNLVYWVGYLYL

By ED50 is commonly meant the dose at which the effect has come halfway, by size or by number of responders. As to `CC(O)(Cn1ccnc1)c1ccc2c(c1)Cc1ccccc1-2` (stereo not drawn), the ED50 entry in the data set on Mus musculus [1] was “No effect”; in the data set with Mus musculus [3], 10 mg/kg; in the data set with Mus musculus [4] it was “No effect”; in the data set with Mus musculus [5], 10 mg/kg. The ST in the data set listed under Mus musculus [2] is on record as 146.9 min. Further, in the data set listed under Mus musculus [6], the TPE was determined as 2 h.
For `c1ccc2cc(CCc3ncc[nH]3)ccc2c1`, in the data set on Mus musculus [7], the ED50 result is “No effect”. The compound also returned a TPE in the data set filed under Mus musculus [6] of 1 h.
Consider `O=C(Cn1ccnc1)c1ccc2c(c1)CCc1ccccc1-2`, for which the ED50 result was “No effect” with Mus musculus [4], 60 mg/kg in the data set on Mus musculus [5] and 550 mg/kg with Mus musculus [8]. In addition, the TPE in the data set filed under Mus musculus [6] was found to be 2 h.
With `OC(Cn1ccnc1)c1ccc2c(c1)Cc1ccccc1-2` (stereo not drawn), in the data set listed under Mus musculus [2], the ST is 118.3 min. In the data set filed under Mus musculus [6], this compound gave a TPE of 1 h. The values for the ED50 entry in the data set on Mus musculus [9] and in the data set with Mus musculus [10] were “No effect” and 400 mg/kg, respectively.
By LD50 is commonly meant the dose expected to kill half of the subjects tested. Turning to `O=C(Cn1ccnc1)c1ccc2c(c1)Cc1ccccc1-2`, the values for the LD50 in data set [11] and in [14] were 4550 mg/kg and 504 mg/kg, respectively. In addition, the ST in the data set filed under Mus musculus [2] is 73.7 min. The ED50 in the data set on Mus musculus [12] is more than 200 mg/kg; in the data set with Mus musculus [13], more than 1000 mg/kg. The TPE in the data set filed under Mus musculus [6] was found to be 3 h.
Regarding `O=C(Cn1ccnc1)c1cc2ccccc2o1`, the Control amounted to 142% in data set [15] and 99.1% in data set [16]. Also, the ED50 in the data set on Mus musculus [12] was more than 400 mg/kg; in the data set with Mus musculus [5], 30 mg/kg. The ED50 entry in the data set with Mus musculus [17] was “inactive”. This compound also showed a TPE in the data set listed under Mus musculus [6] of 1.5 h. The Binding entry in data set [18] is “inactive”.
On to `O=C(CCCn1ccnc1)c1ccc2c(c1)Cc1ccccc1-2`, for which the figures for the median effective dose (ED50) with Mus musculus [5], with Mus musculus [19] and with Mus musculus [9] were 27 mg/kg, “No effect” and “No effect”, respectively. Moreover, the TPE in the data set listed under Mus musculus [6] was 0.5 h.
